Results from different studies.
≈ marks a conversion by molar mass, not a printed value.
Organism: Mycobacterium tuberculosis variant bovis BCG
Effect on: microbial growth

SMILES	system	setting	measurement	result
COc1ccc(C=CC(=O)c2ccc([N+](=O)[O-])cc2)cc1OC	BCG	7 days	MIC	200 µg/mL
Nc1nccnc1C(=O)O	ATCC35734 BCG	5 days	IC50	800 µM
C=CC(c1ccc(-c2ccc(OC)c(C)c2)cc1)n1ccnc1 (stereo not drawn)	BCG	–	MIC50	17.3 µM (≈ 5.27 µg/mL)
COc1ccc(C=CC(=O)c2ccc(Cl)cc2)cc1OC	BCG	7 days	MIC	200 µg/mL
Nc1cnc(C(=O)O)cn1	ATCC35734 BCG	5 days	IC50	800 µM
NNC(=O)c1ccncc1	ATCC35734 BCG	–	MIC	≤ 0.25 µM
COc1ccc(C=CC(=O)c2ccc(Br)cc2)cc1OC	BCG	7 days	MIC	12.5 µg/mL
c1ccc(COc2ccccc2CNCc2ccncc2)cc1	ATCC35734 BCG	–	MIC	> 62.5 µM
COc1ccc(C=CC(=O)c2cccc([N+](=O)[O-])c2)cc1OC	BCG	7 days	MIC	100 µg/mL
Clc1ccc(COC(Cn2ccnc2)c2ccc(Cl)cc2Cl)cc1 (stereo not drawn)	BCG	–	MIC50	12.7 µM (≈ 4.85 µg/mL)
c1ccc(COc2ccc(CNCc3ccncc3)cc2)cc1	ATCC35734 BCG	–	MIC	> 62.5 µM
C=CC(c1ccc(-c2ccc(O)c(Cl)c2)cc1)n1ccnc1 (stereo not drawn)	BCG	–	MIC50	49.9 µM (≈ 15.5 µg/mL)
COc1ccc(C(=O)C=Cc2ccc(OC)c(OC)c2)cc1	BCG	7 days	MIC	50 µg/mL
c1ccc(COc2ccc(CNCc3cccnc3)cc2)cc1	ATCC35734 BCG	–	MIC	> 62.5 µM
C=CC(c1ccc(-c2ccc(OC)c(OC)c2)cc1)n1ccnc1 (stereo not drawn)	BCG	–	MIC50	> 100 µM
